# Reference: ChEMBL document CHEMBL1629438, “Selective peroxisome proliferator-activated receptor δ isosteric selenium agonists as potent anti-atherogenic agents in vivo” (Bioorg Med Chem Lett, 2010)
# Activity calls are given as the source filed them. The calls are words filed in the database; no cut-off is given here.
# Key:
# [1] = target: T1, Peroxisome proliferator-activated receptor alpha (Homo sapiens, UniProt Q07869); assay: Agonist activity at human PPAR-alpha expressed in african green monkey CV-1 cells after 24 hrs by luciferase reporter gene assay; format: functional, cell-based
# T1 sequence (Q07869 whole entry): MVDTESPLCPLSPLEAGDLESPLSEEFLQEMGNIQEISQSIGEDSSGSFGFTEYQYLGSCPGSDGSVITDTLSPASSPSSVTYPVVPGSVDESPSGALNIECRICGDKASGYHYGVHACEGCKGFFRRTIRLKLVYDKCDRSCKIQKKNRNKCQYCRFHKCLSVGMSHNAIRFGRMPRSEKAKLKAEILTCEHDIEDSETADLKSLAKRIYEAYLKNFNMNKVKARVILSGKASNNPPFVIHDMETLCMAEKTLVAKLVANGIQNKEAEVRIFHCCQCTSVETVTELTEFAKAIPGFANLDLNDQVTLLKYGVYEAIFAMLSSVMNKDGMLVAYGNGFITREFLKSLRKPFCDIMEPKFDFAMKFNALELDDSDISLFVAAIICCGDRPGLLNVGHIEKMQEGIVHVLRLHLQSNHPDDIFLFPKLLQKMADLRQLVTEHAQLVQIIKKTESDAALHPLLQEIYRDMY
# Procedure, shortened: (§1)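 Cell-based co-transfection reporter assay, with EC50 values derived for each PPAR subtype.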
# [2] = target: T2, Peroxisome proliferator-activated receptor gamma (Homo sapiens, UniProt P37231); assay: Agonist activity at human PPAR-gamma expressed in african green monkey CV-1 cells after 24 hrs by luciferase reporter gene assay; format: functional, cell-based
# T2 sequence (P37231 whole entry): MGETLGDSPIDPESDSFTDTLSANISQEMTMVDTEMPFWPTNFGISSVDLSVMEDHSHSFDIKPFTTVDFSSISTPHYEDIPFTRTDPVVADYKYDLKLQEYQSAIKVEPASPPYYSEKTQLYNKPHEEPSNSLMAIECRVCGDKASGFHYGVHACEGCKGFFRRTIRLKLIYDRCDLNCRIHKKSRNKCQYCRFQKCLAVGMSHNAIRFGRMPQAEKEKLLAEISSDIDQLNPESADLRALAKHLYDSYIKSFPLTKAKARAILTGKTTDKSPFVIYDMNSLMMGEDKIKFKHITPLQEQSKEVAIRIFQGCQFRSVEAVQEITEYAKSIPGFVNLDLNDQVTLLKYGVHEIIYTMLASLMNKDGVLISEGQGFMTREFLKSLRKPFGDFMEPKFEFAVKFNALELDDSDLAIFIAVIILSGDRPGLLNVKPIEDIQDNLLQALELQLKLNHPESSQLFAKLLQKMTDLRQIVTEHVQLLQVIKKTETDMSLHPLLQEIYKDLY
# [3] = target: T3, Peroxisome proliferator-activated receptor delta (Homo sapiens, UniProt Q03181); assay: Agonist activity at human PPAR-delta expressed in african green monkey CV-1 cells after 24 hrs by luciferase reporter gene assay; format: functional, cell-based; procedure, shortened: as §1
# T3 sequence (Q03181 whole entry): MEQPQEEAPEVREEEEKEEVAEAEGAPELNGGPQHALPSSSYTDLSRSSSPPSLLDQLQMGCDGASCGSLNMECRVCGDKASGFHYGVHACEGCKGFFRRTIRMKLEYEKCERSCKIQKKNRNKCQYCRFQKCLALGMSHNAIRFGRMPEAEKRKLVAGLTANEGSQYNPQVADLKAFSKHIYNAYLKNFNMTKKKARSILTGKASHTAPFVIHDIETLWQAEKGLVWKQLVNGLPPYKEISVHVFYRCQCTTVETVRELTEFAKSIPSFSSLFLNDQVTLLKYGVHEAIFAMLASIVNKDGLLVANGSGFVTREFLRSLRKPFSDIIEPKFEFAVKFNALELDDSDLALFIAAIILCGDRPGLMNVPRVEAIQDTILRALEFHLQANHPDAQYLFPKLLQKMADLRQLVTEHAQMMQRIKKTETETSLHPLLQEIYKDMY
# Mus musculus [4] = assay: Toxicity in apolipoprotein E-deficient C57BL/6J mouse assessed as weight loss at 6 mg/kg; format: organism-based; set-up: dose 6 mg/kg; details: in vivo
# [5] = target: T4, Peroxisome proliferator-activated receptor alpha (Mus musculus) (UniProt P23204); assay: Agonist activity at mouse PPAR-alpha expressed in african green monkey CV-1 cells after 24 hrs by luciferase reporter gene assay; format: functional, cell-based
# T4 sequence (whole entry): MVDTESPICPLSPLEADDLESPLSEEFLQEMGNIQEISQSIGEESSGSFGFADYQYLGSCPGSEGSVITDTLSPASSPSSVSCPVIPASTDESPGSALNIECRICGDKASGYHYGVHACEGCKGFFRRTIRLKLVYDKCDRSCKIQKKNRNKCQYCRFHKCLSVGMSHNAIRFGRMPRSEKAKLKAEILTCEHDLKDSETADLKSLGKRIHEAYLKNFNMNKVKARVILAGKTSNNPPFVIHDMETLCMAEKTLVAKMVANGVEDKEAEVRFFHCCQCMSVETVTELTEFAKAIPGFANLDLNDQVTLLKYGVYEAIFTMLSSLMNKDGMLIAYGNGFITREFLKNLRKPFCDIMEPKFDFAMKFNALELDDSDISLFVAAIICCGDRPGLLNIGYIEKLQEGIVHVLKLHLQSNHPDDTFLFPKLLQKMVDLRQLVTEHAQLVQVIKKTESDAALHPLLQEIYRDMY
# Mus musculus [6] = assay: Effect on cholesterol homeostasis in HC/HF diet-fed apolipoprotein E-deficient C57BL/6J mouse assessed as effect on ICAM-1 gene expression at 2 mg/kg/day for 4 weeks by quantitative RT-PCR; format: functional, organism-based
# Procedure, shortened: (§2)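 Apoe-/- mice, eight weeks old, fed an atherogenic HC/HF diet (1.25% cholesterol, 21% fat) for 14 weeks. They received 2 mg/kg/day of test agent (n = 7) or vehicle (n = 6) over the final 4 weeks, then were compared with the vehicle group.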
# Mus musculus [7] = assay: Effect on cholesterol homeostasis in HC/HF diet-fed apolipoprotein E-deficient C57BL/6J mouse assessed as effect on CD36 gene expression at 2 mg/kg/day for 4 weeks by quantitative RT-PCR; format: functional, organism-based; procedure, shortened: as §2
# Mus musculus [8] = assay: Antiatherogenic effect in HC/HF diet-fed apolipoprotein E-deficient C57BL/6J mouse assessed as decrease in lesion fatty streak in aorta at 2 mg/kg/day for 4 weeks; format: functional; set-up: scale not given: the % may be the effect or the level left
# Procedure, shortened: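 ApoE-/- mice were 8 weeks old at start. They were fed an HC/HF atherogenic diet (1.25% cholesterol, 21% fat) for 14 weeks and dosed at 2 mg/kg/day over the last 4 weeks (treated n = 7, vehicle n = 6). Mice were weighed weekly. Lesion fatty streak extent was scored throughout the aorta against vehicle.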
# Mus musculus [9] = assay: Antiatherogenic effect in HC/HF diet-fed apolipoprotein E-deficient C57BL/6J mouse assessed as decrease in IL-6 gene expression at 2 mg/kg/day for 4 weeks by quantitative RT-PCR; format: functional, organism-based; procedure, shortened: as §2
# [10] = target: Peroxisome proliferator-activated receptor delta (Homo sapiens) (UniProt Q03181); assay: Binding affinity to human PPAR-delta after 1 hr by TR-FRET assay
# Mus musculus [11] = assay: Toxicity in apolipoprotein E-deficient C57BL/6J mouse assessed as weight loss at 60 mg/kg; format: organism-based; set-up: dose 60 mg/kg; details: in vivo
# Mus musculus [12] = assay: Effect on cholesterol homeostasis in HC/HF diet-fed apolipoprotein E-deficient C57BL/6J mouse assessed as effect on VCAM-1 gene expression at 2 mg/kg/day for 4 weeks by quantitative RT-PCR; format: functional, organism-based; procedure, shortened: as §2
# [13] = target: T5, Peroxisome proliferator-activated receptor delta (Homo sapiens) (UniProt Q03181); assay: Binding affinity to human PPAR-delta after 1 hr by TR-FRET assay
# T5 sequence (whole entry): T3 sequence (Q03181 whole entry)
# [14] = target: T6, Peroxisome proliferator-activated receptor gamma (Mus musculus) (UniProt P37238); assay: Agonist activity at mouse PPAR-gammaexpressed in african green monkey CV-1 cells after 24 hrs by luciferase reporter gene assay; format: functional, cell-based
# T6 sequence (whole entry): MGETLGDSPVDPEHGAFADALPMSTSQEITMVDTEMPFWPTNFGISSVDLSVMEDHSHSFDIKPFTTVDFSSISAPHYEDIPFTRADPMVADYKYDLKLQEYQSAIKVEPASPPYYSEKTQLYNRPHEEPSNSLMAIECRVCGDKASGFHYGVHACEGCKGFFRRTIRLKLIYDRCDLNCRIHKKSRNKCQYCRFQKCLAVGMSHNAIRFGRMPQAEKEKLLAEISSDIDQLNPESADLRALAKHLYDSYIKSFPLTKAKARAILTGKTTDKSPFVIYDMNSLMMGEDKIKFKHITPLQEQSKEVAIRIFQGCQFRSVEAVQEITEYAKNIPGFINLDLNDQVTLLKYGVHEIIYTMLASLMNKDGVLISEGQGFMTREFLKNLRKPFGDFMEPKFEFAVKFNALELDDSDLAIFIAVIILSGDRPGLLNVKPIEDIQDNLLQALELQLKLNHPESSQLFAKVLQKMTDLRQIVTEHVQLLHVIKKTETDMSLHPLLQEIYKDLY
# Mus musculus [15] = assay: Toxicity in apolipoprotein E-deficient C57BL/6J mouse assessed as weight loss at 5 mg/kg; format: organism-based; set-up: dose 5 mg/kg; details: in vivo
# Mus musculus [16] = assay: Antiatherogenic effect in apoE-deficient mouse assessed as increase in HDL-cholesterol level at 2 mg/kg/day for 4 weeks
# Mus musculus [17] = assay: Toxicity in […] diet-fed apolipoprotein E-deficient C57BL/6J mouse assessed as increase in liver weight at 2 mg/kg/day for 4 weeks; format: organism-based; details: in vivo, 672 h; procedure, shortened: as §2
# [18] = target: T7, Peroxisome proliferator-activated receptor delta (Mus musculus, UniProt P35396); assay: Agonist activity at mouse PPAR-delta expressed in african green monkey CV-1 cells after 24 hrs by luciferase reporter gene assay; format: functional, cell-based
# T7 sequence (P35396 whole entry): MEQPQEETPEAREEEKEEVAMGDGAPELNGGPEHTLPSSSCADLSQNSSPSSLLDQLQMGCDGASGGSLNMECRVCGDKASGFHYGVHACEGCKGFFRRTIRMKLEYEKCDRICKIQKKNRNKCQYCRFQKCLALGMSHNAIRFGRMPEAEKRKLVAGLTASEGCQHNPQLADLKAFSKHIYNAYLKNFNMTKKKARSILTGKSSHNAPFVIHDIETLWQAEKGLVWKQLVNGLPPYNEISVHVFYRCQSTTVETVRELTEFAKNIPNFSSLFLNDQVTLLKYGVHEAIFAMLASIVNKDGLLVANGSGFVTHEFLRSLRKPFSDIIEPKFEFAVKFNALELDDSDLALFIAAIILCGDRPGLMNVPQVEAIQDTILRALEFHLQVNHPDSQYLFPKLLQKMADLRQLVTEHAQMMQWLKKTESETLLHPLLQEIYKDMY
# Mus musculus [19] = assay: Effect on cholesterol homeostasis in HC/HF diet-fed apolipoprotein E-deficient C57BL/6J mouse assessed as effect on ABCA1 gene expression at 2 mg/kg/day for 4 weeks by quantitative RT-PCR; format: functional, organism-based; procedure, shortened: as §2
# Mus musculus [20] = assay: Toxicity in […] diet-fed apolipoprotein E-deficient C57BL/6J mouse assessed as weight loss at 2 mg/kg/day for 4 weeks; format: organism-based; details: in vivo, 672 h
# Procedure, shortened: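 Eight-week-old Apoe-/- mice were kept on an HC/HF diet (1.25% cholesterol, 21% fat) for 14 weeks, with 2 mg/kg/day dosing (n = 7) or vehicle (n = 6) in the last 4 weeks. Body weight was recorded every week throughout the experimental period and compared between treated and control groups.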
# Mus musculus [21] = assay: Effect on cholesterol homeostasis in HC/HF diet-fed apolipoprotein E-deficient C57BL/6J mouse assessed as effect on MCP1 gene expression at 2 mg/kg/day for 4 weeks by quantitative RT-PCR; format: functional, organism-based; procedure, shortened: as §2
# Mus musculus [22] = assay: Effect on cholesterol homeostasis in HC/HF diet-fed apolipoprotein E-deficient C57BL/6J mouse assessed as effect on Il-10 gene expression at 2 mg/kg/day for 4 weeks by quantitative RT-PCR; format: functional, organism-based; procedure, shortened: as §2
# [23] = Drug level in LDLR-deficient mouse serum at 60 mg/kg; format: ADME, organism-based; set-up: dose 60 mg/kg
# Mus musculus [24] = assay: Antiatherogenic effect in HC/HF diet-fed apolipoprotein E-deficient C57BL/6J mouse assessed as increase in HDL-cholesterol at 2 mg/kg/day for 4 weeks; format: functional, organism-based; procedure, shortened: as §2
# Mus musculus [25] = assay: Toxicity in LDLR-deficient mouse assessed as increase in liver weight at 60 mg/kg; format: organism-based; set-up: dose 60 mg/kg; details: in vivo
smiles,measurement,setting,value
CCC(Oc1ccc([Se]Cc2sc(-c3ccc(C(F)(F)F)cc3)nc2C)cc1C)C(=O)O (stereo unspecified),EC50,[1],83.1 nM
same,EC50,[2],> 1000 nM
same,EC50,[3],6.2 nM
Cc1cc([Se]Cc2sc(-c3ccc(C(F)(F)F)cc3)nc2C)ccc1OC(C)(C)C(=O)O,EC50,[1],15.2 nM
same,EC50,[2],100 nM
same,EC50,[3],4.5 nM
Cc1cc([Se]Cc2sc(-c3ccc(C(F)(F)F)cc3)nc2C)ccc1OC(C)C(=O)O (stereo unspecified),EC50,[1],120 nM
same,EC50,[2],> 1000 nM
same,EC50,[3],11 nM
Cc1cc([Se]Cc2sc(-c3ccc(C(F)(F)F)cc3)nc2C)ccc1OCC(=O)O,Activity,Mus musculus [4],Toxic
same,Activity,[5],inactive
same,Activity,Mus musculus [6],inactive
same,EC50,[1],> 1000 nM
same,Activity,Mus musculus [7],inactive
same,Activity,Mus musculus [8],25%
same,Activity,Mus musculus [9],Active
same,Activity,[10],Active
same,Activity,Mus musculus [11],Toxic
same,Activity,Mus musculus [12],inactive
same,Activity,[13],Active
same,Activity,[14],inactive
same,Activity,Mus musculus [15],Toxic
same,Activity,Mus musculus [16],Active
same,Activity,Mus musculus [17],Non-toxic
same,EC50,[2],> 1000 nM
same,EC50,[18],2.3 nM
same,Activity,Mus musculus [19],inactive
same,Activity,Mus musculus [20],Non-toxic
same,Activity,Mus musculus [21],inactive
same,Activity,Mus musculus [22],inactive
same,EC50,[3],0.9 nM
Cc1cc(SCc2sc(-c3ccc(C(F)(F)F)c(F)c3)nc2C)ccc1OCC(=O)O,Cmax,[23],21 µM
same,Activity,[5],Active
same,Activity,[14],Active
same,Activity,Mus musculus [24],Active
same,Activity,Mus musculus [25],Toxic
